Reference: ChEMBL document CHEMBL3425440, “ent-Kaurane Diterpenoids from Chinese Liverworts and Their Antitumor Activities through Michael Addition As Detected in Situ by a Fluorescence Probe” (J Med Chem, 2015)

Columns and labels:
[1] = Cytotoxicity against human RWPE1 cells assessed as cell viability after 24 hrs by MTT assay; type: cell-based; details: RWPE-1, 24 h
Outline: (§1)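 Cells grown to about 50−70% confluence at 37 °C, 5% CO2, then exposed to compounds 24 h (DMSO vehicle control, cisplatin positive control). MTT (5 mg/mL stock) added for 4 h, formazan dissolved in DMSO, absorbance read at 570 nm. IC50 derived from percent viability; at least three independent experiments, mean ± SD.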

[2] = Cytotoxicity against human SH-SY5Y cells assessed as cell viability after 24 hrs by MTT assay; type: functional, cell-based; outline: as §1
LNCaP = test: Cytotoxicity against human LNCAP cells assessed as cell viability after 24 hrs by MTT assay; type: functional, cell-based; outline: as §1
[3] = Cytotoxicity against human T24 cells assessed as cell viability after 24 hrs by MTT assay; type: functional, cell-based; details: T-24, 24 h; outline: as §1
DU-145 = test: Cytotoxicity against human DU145 cells assessed as cell viability after 24 hrs by MTT assay; type: functional, cell-based; details: DU-145, 24 h; outline: as §1
K562 = test: Cytotoxicity against human K562 cells assessed as cell viability after 24 hrs by MTT assay; type: functional, cell-based; details: K562, 24 h; outline: as §1
LoVo = test: Cytotoxicity against human LoVo cells assessed as cell viability after 24 hrs by MTT assay; type: functional, cell-based; outline: as §1
[4] = Cytotoxicity against human Saos2 cells assessed as cell viability after 24 hrs by MTT assay; type: functional, cell-based; details: SAOS-2, 24 h; outline: as §1
[5] = Cytotoxicity against human SKOV3 cells assessed as cell viability after 24 hrs by MTT assay; type: functional, cell-based; details: SK-OV-3, 24 h; outline: as §1
[6] = Cytotoxicity against human HL60 cells assessed as cell viability after 24 hrs by MTT assay; type: functional, cell-based; details: HL-60, 24 h; outline: as §1
NCI-H1299 = test: Cytotoxicity against human NCI-H1299 cells assessed as cell viability after 24 hrs by MTT assay; type: functional, cell-based; details: NCI-H1299, 24 h; outline: as §1
[7] = Cytotoxicity against human A172 cells assessed as cell viability after 24 hrs by MTT assay; type: functional, cell-based; details: A 172, 24 h; outline: as §1
MDA-MB-231 = test: Cytotoxicity against human MDA-MB-231 cells assessed as cell viability after 24 hrs by MTT assay; type: functional, cell-based; details: MDA-MB-231, 24 h; outline: as §1
[8] = Cytotoxicity against human PC3 cells assessed as cell viability after 24 hrs by MTT assay; type: functional, cell-based; details: PC-3, 24 h; outline: as §1

SMILES	IC50 [1]	IC50 [2]	IC50 (LNCaP)	IC50 [3]	IC50 (DU-145)	IC50 (K562)	IC50 (LoVo)	IC50 [4]	IC50 [5]	IC50 [6]	IC50 (NCI-H1299)	IC50 [7]	IC50 (MDA-MB-231)	IC50 [8]
C=C1[C@@H]2CC[C@H]3[C@]4(C)CCC[C@@](C)(CO)[C@H]4CC[C@]3(C2)[C@@H]1O	> 50 µM	> 50 µM	> 50 µM	> 50 µM	> 50 µM	> 50 µM	> 50 µM	> 50 µM	> 50 µM	> 50 µM	> 50 µM	> 50 µM	> 50 µM	> 50 µM
C=C1[C@@H]2CC[C@H]3[C@]4(C)CCCC(C)(C)[C@H]4C[C@@H](O)[C@]3(C2)[C@@H]1O	> 50 µM	> 50 µM	> 50 µM	> 50 µM	> 50 µM	> 50 µM	> 50 µM	> 50 µM	> 50 µM	> 50 µM	> 50 µM	> 50 µM	> 50 µM	> 50 µM
C[C@@H]1C(=O)[C@H]2C[C@]1(O)CC1=C2[C@]2(C)CCC[C@](C)(CO)[C@H]2CC1	> 50 µM	> 50 µM	> 50 µM	> 50 µM	> 50 µM	> 50 µM	> 50 µM	> 50 µM	> 50 µM	> 50 µM	> 50 µM	> 50 µM	> 50 µM	> 50 µM
C=C1[C@@H]2CC(=O)[C@H]3[C@]4(C)CCCC(C)(C)[C@H]4C[C@@H](O)[C@]3(C2)[C@@H]1O	> 50 µM	> 50 µM	> 50 µM	> 50 µM	> 50 µM	> 50 µM	> 50 µM	> 50 µM	> 50 µM	> 50 µM	> 50 µM	> 50 µM	> 50 µM	> 50 µM
C=C1[C@@H]2CC[C@H]3[C@]4(C)CCC[C@](C)(C(=O)O)[C@H]4CC[C@]3(C2)[C@@H]1OC(C)=O	> 50 µM	> 50 µM	> 50 µM	> 50 µM	> 50 µM	> 50 µM	> 50 µM	> 50 µM	> 50 µM	> 50 µM	> 50 µM	> 50 µM	> 50 µM	> 50 µM
C=C1[C@@H]2CC(=O)[C@H]3[C@]4(C)CCCC(C)(C)[C@H]4CC[C@]3(C2)[C@@H]1O	> 50 µM	> 50 µM	> 50 µM	> 50 µM	> 50 µM	> 50 µM	> 50 µM	> 50 µM	> 50 µM	> 50 µM	> 50 µM	> 50 µM	> 50 µM	> 50 µM
C=C1C(=O)[C@@]23CC[C@@H]4[C@@](C)(C=O)CCC[C@@]4(C)C2=CC[C@]1(O)C3	12.7 µM	4.2 µM	9.5 µM	5.9 µM	11.6 µM	6.3 µM	9.3 µM	7.3 µM	7.4 µM	4.4 µM	12.2 µM	4.4 µM	21.6 µM	11.4 µM
C=C1[C@@H]2CC(=O)[C@H]3[C@]4(C)CCCC(C)(C)[C@H]4[C@@H](O)[C@@H](O)[C@]3(C2)[C@@H]1O	> 50 µM	> 50 µM	> 50 µM	> 50 µM	> 50 µM	> 50 µM	> 50 µM	> 50 µM	> 50 µM	> 50 µM	> 50 µM	> 50 µM	> 50 µM	> 50 µM
